# According to ChEMBL document CHEMBL1124801, “Novel 3-hydroxy-2(1H)-pyridinones. Synthesis, iron(III)-chelating properties, and biological activity” (J Med Chem, 1990):
# Legend:
# Assay type in all cases: physicochemical
# [1] = Distribution coefficient and iron(III) complex was measured at an aqueous phase buffered at pH 7.4 and octanol; conditions: octanol/water
# Summary of the method: (§1)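 Spectrophotometric partition: ligands at about 0.1 mM in 20 mM Tris-HCl pH 7.4 shaken overnight with octan-1-ol at 25 °C. Octanol volume chosen to lower aqueous absorbance by 30–70%; three preparations used. Aqueous spectra read at 250–350 nm for free ligands and 350–600 for iron(III) complexes, the complexes formed with over 10-fold ligand excess over iron(III).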
# [2] = Distribution coefficient was measured at an aqueous phase buffered at pH 7.4 and octanol; conditions: octanol/water; summary of the method: as §1
# [3] = pKa values was measured by spectrophotometric method
# [4] = pKa values were measured by spectrophotometric method
SMILES,Distribution coefficient [1],Distribution coefficient [2],pKa [3],pKa [4]
O=C(Cn1cccc(O)c1=O)NCCN(CCNC(=O)Cn1cccc(O)c1=O)CCNC(=O)Cn1cccc(O)c1=O,0.008,0.025,8.7,–
CCCNC(=O)Cn1cccc(O)c1=O,0.35,0.57,8.75,–
CCCn1cccc(O)c1=O,24.6,4.92,–,–
CNC(=O)Cn1cccc(O)c1=O,0.001,0.07,–,–
CCNC(=O)Cn1cccc(O)c1=O,0.035,0.18,–,–
CCCCn1cccc(O)c1=O,> 1000,16,–,–
CCCCNC(=O)Cn1cccc(O)c1=O,3.74,2.12,–,–
CC(=O)N(O)CCCCCNC(=O)CCC(=O)N(O)CCCCCNC(=O)CCC(=O)N(O)CCCCCN [DEFEROXAMINE],0.03,0.07,–,–

# Now from value to compound:
Distribution coefficient [1],Distribution coefficient [2],pKa [3],pKa [4],SMILES
0.11,0.46,–,–,CC(C)NC(=O)Cn1cccc(O)c1=O
234,6.17,–,–,CC(C)n1cccc(O)c1=O
1.67,1.57,–,8.99,CCn1cccc(O)c1=O
0.12,0.6,–,–,Cn1cccc(O)c1=O
